The nature of experiment [1]: Inhibition of chymotrypsin-like activity of human 20S proteasome.
The nature of experiment [2]: Inhibition of caspase-like activity of human 20S proteasome. In short, it runs like this: (§1)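 Purified human 20S proteasome assayed with the activator PA28 (16 µg/ml) and fluorogenic substrates: Suc-Leu-Leu-Val-Tyr-AMC for chymotrypsin-like, Bz-VGR-AMC for trypsin-like, and (Z)-LLE-bNA for caspase-like activity. Fluorescence was read at 360/460 nm across a range of inhibitor concentrations. IC50 is the concentration that halves reaction velocity (ΔRFU/min), taken from a plot of velocity against log concentration.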

Experiment [3] can be described thus: Inhibition of trypsin-like activity of human 20S proteasome. In outline: as §1
Experiment [4] has as its system MT4. The experiment in a line: Inhibition of TNF-alpha-induced 20S proteasome degradation of IkappaBalpha in human MT4 cells at 1.6 uM after 3 hrs by Western blot analysis. Format: cell-based. In short, it runs like this: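 MT4 cells pretreated with inhibitor 3 h, then TNFα 10 ng/ml for 30 min; cytosolic proteins resolved on 12% SDS-PAGE, transferred to nitrocellulose and Western blotted for IκBα, with β-actin as loading reference.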
(In general: In western blotting, separated proteins are transferred to a membrane and probed.)

In experiment [5] the test system is MT4. The experiment in a line: Inhibition of chymotrypsin-like activity of 20S proteasome in human MT4 cells at 0.25 uM after 3 hrs. Format: cell-based.

Activity calls are given as the source filed them. The calls are words filed in the database; no cut-off is given here. Residues, ends and D or L forms follow the SMILES beside them.

For `CC1(C)[C@@H](OC(=O)Cc2cccc(CC(=O)O)c2)CC[C@]2(C)[C@H]3C(=O)C=C4[C@@H]5C[C@@](C)(C(=O)O)CC[C@]5(C)CC[C@@]4(C)[C@]3(C)CC[C@@H]12`, the midpoint of inhibition in experiment [1], the IC50, lay at 1.05 µM.

`CC1(C)[C@@H](OC(=O)CCCC(=O)O)CC[C@]2(C)[C@H]3C(=O)C=C4[C@@H]5C[C@@](C)(C(=O)O)CC[C@]5(C)CC[C@@]4(C)[C@]3(C)CC[C@@H]12` showed a 50% inhibitory concentration (IC50) in experiment [1] of 1.39 µM. Take `CC1(C)[C@@H](O)CC[C@]2(C)[C@H]3C(=O)C=C4[C@@H]5C[C@@](C)(C(=O)O)CC[C@]5(C)CC[C@@]4(C)[C@]3(C)CC[C@@H]12` [ENOXOLONE]: the IC50 is over 40 µM in experiment [2], 22.3 µM in experiment [1] and over 40 µM in experiment [3].

The compound `CC1(C)[C@@H](OC(=O)c2ccccc2)CC[C@]2(C)[C@H]3C(=O)C=C4[C@@H]5C[C@@](C)(C(=O)O)CC[C@]5(C)CC[C@@]4(C)[C@]3(C)CC[C@@H]12` yielded an IC50 in experiment [1] of 2.08 µM. Turning to `CC(=O)N[C@@H](CSC(=O)C1([C@@H](O)C(C)C)NC(=O)[C@H](C)[C@@H]1O)C(=O)O` (single isomer, unassigned) [LACTACYSTIN], the IC50 in experiment [2] and in experiment [3] was over 30 µM each time. Turning to `CSCC[C@@H](C=O)NC(=O)[C@H](CC(C)C)NC(=O)[C@H](CC(C)C)NC(C)=O` (Ac-Leu-Leu-Met-aldehyde), the IC50 is 22.5 µM in experiment [2], 5.25 µM in experiment [1] and over 25 µM in experiment [3]. As to `CC1(C)[C@@H](OC(=O)c2ccc(C(=O)O)cc2)CC[C@]2(C)[C@H]3C(=O)C=C4[C@@H]5C[C@@](C)(C(=O)O)CC[C@]5(C)CC[C@@]4(C)[C@]3(C)CC[C@@H]12`, the half-maximal inhibitory concentration (IC50) in experiment [1] came out at 0.31 µM. On the same count and under the same terms, then `CC(C(=O)O)C(C)C(=O)O[C@H]1CC[C@]2(C)[C@H]3C(=O)C=C4[C@@H]5C[C@@](C)(C(=O)O)CC[C@]5(C)CC[C@@]4(C)[C@]3(C)CC[C@H]2C1(C)C` (stereo partly specified), with 8.7 µM; and `CC(C)CC(NC(=O)[C@@]1(C)CC[C@]2(C)CC[C@]3(C)C(=CC(=O)[C@@H]4[C@@]5(C)CC[C@H](OC(=O)CC(C)(C)C(=O)O)C(C)(C)[C@@H]5CC[C@]43C)[C@@H]2C1)C(=O)O` (stereo partly specified), with 3.09 µM. The same measure, in the same setting: as for `CC1(C)[C@@H](OC(=O)Cc2ccc(CC(=O)O)cc2)CC[C@]2(C)[C@H]3C(=O)C=C4[C@@H]5C[C@@](C)(C(=O)O)CC[C@]5(C)CC[C@@]4(C)[C@]3(C)CC[C@@H]12`, the figure is 1.78 µM; as for `COC(=O)C(CC(C)C)NC(=O)[C@@]1(C)CC[C@]2(C)CC[C@]3(C)C(=CC(=O)[C@@H]4[C@@]5(C)CC[C@H](OC(C)=O)C(C)(C)[C@@H]5CC[C@]43C)[C@@H]2C1` (stereo partly specified), over 40 µM; as for `CC(=O)O[C@H]1CC[C@]2(C)[C@H]3C(=O)C=C4[C@@H]5C[C@@](C)(C(=O)O)CC[C@]5(C)CC[C@@]4(C)[C@]3(C)CC[C@H]2C1(C)C` [ACETOXOLONE], over 40 µM.

As for `CC1(C)[C@@H](OC(=O)COCC(=O)O)CC[C@]2(C)[C@H]3C(=O)C=C4[C@@H]5C[C@@](C)(C(=O)O)CC[C@]5(C)CC[C@@]4(C)[C@]3(C)CC[C@@H]12`, the IC50 in experiment [1] came to 1.93 µM.

Take `CC1(C)[C@@H](OC(=O)c2cccc(C(=O)O)c2)CC[C@]2(C)[C@H]3C(=O)C=C4[C@@H]5C[C@@](C)(C(=O)O)CC[C@]5(C)CC[C@@]4(C)[C@]3(C)CC[C@@H]12`: the IC50 in experiment [2] was determined as 3.56 µM; in experiment [1], 0.22 µM; in experiment [3] it was 2.91 µM. Also, the outcome with MT4 [4] was Active. The same compound displayed an inhibition in the experiment with MT4 [5] of 50%.

In experiment [1], `CC(C)(CC(=O)O[C@H]1CC[C@]2(C)[C@H]3C(=O)C=C4[C@@H]5C[C@@](C)(C(=O)O)CC[C@]5(C)CC[C@@]4(C)[C@]3(C)CC[C@H]2C1(C)C)C(=O)O` gave an IC50 of 0.87 µM.

`CC(=O)Cc1ccc(OCC(=O)O[C@H]2CC[C@]3(C)[C@H]4C(=O)C=C5[C@@H]6C[C@@](C)(C(=O)O)CC[C@]6(C)CC[C@@]5(C)[C@]4(C)CC[C@H]3C2(C)C)cc1` registered an IC50 in experiment [1] of 2.27 µM. Compound `CC(C)(CC(=O)O)CC(=O)O[C@H]1CC[C@]2(C)[C@H]3C(=O)C=C4[C@@H]5C[C@@](C)(C(=O)O)CC[C@]5(C)CC[C@@]4(C)[C@]3(C)CC[C@H]2C1(C)C` gave a concentration for half-maximal inhibition (IC50) in experiment [1] of 6.86 µM. Still for that read-out and setting: as for `CCC(=O)O[C@H]1CC[C@]2(C)[C@H]3C(=O)C=C4[C@@H]5C[C@@](C)(C(=O)O)CC[C@]5(C)CC[C@@]4(C)[C@]3(C)CC[C@H]2C1(C)C`, the figure is over 40 µM. For the compound `CC1(C)[C@@H](OC(=O)CCCCC(=O)O)CC[C@]2(C)[C@H]3C(=O)C=C4[C@@H]5C[C@@](C)(C(=O)O)CC[C@]5(C)CC[C@@]4(C)[C@]3(C)CC[C@@H]12`, the results for the concentration for half-maximal inhibition (IC50) in experiment [2], in experiment [1] and in experiment [3] were 5.02 µM, 0.29 µM and 3.32 µM, respectively. Compound `CC(C)CC(NC(=O)[C@@]1(C)CC[C@]2(C)CC[C@]3(C)C(=CC(=O)[C@@H]4[C@@]5(C)CC[C@H](O)C(C)(C)[C@@H]5CC[C@]43C)[C@@H]2C1)C(=O)O` (stereo partly specified) had an IC50 in experiment [1] of over 40 µM. The same measure, in the same setting: then `CC1(C)[C@@H](OC(=O)CCC(=O)O)CC[C@]2(C)[C@H]3C(=O)C=C4[C@@H]5C[C@@](C)(C(=O)O)CC[C@]5(C)CC[C@@]4(C)[C@]3(C)CC[C@@H]12` [CARBENOXOLONE], with 2.63 µM. `CC(C)C(=O)O[C@H]1CC[C@]2(C)[C@H]3C(=O)C=C4[C@@H]5C[C@@](C)(C(=O)O)CC[C@]5(C)CC[C@@]4(C)[C@]3(C)CC[C@H]2C1(C)C` showed an IC50 in experiment [1] of 1.92 µM. With `CC1(C)[C@@H](OC(=O)C/C=C/CC(=O)O)CC[C@]2(C)[C@H]3C(=O)C=C4[C@@H]5C[C@@](C)(C(=O)O)CC[C@]5(C)CC[C@@]4(C)[C@]3(C)CC[C@@H]12`, the IC50 in experiment [2] was 26.5 µM; in experiment [1], 0.35 µM; in experiment [3] it was 19.3 µM.

As a reminder, the IC50 is the concentration at which inhibition is half-maximal. Usually inhibition stands for the share of the control response that was lost under treatment. A high value points to a strong effect.

(Values after ChEMBL document CHEMBL1155027, “Synthesis and proteasome inhibition of glycyrrhetinic acid derivatives” (Bioorg Med Chem, 2008).)
